Published values gathered from unrelated publications.
Protocols differ between the studies behind these lines. pIC50: −log10 of the molar value.
MAPK14: Mitogen-activated protein kinase 14 (MAPK14, Homo sapiens, UniProt Q16539)
Si: Sucrase-isomaltase, intestinal (Si, Rattus norvegicus, UniProt P23739)
HTR1A: 5-hydroxytryptamine receptor 1A (HTR1A, Homo sapiens, UniProt P08908)
Dihydrofolate reductase: Dihydrofolate reductase (Bos taurus, UniProt P00376)

| SMILES | target | assay | pIC50 |
| --- | --- | --- | --- |
| c1ccc(Cn2cc(-c3ccnc4ccccc34)c(-c3ccccn3)n2)cc1 | MAPK14 | enzyme activity, inhibitor, ADP detection | 5.52 |
| COc1cc(C=O)cc(OC)c1O | Si | enzyme activity, inhibitor, absorbance | 2.95 |
| COc1ccccc1N1CCN(CC(C(=O)NC(C)(C)C)c2ccccc2)CC1 (stereo not drawn) | HTR1A | cAMP, antagonist, TR-FRET | 6.42 |
| c1ccc(-c2occc2-c2ccnc3ccccc23)nc1 | MAPK14 | enzyme activity, inhibitor, ADP detection | < 4.52 |
| COc1cc(C=O)ccc1O | Si | enzyme activity, inhibitor, absorbance | 2.87 |
| COc1ccc(-n2nc(C(=O)c3ccc(Nc4cnccn4)cc3)sc2=N)cc1 | Dihydrofolate reductase | enzyme activity, inhibitor | 4.93 |
| c1ccc(-c2[nH]ccc2-c2ccnc3ccccc23)nc1 | MAPK14 | enzyme activity, inhibitor, ADP detection | < 4.52 |
| Cc1cc(O)c(-c2ccc([C@@H](C)CN(C)C)cc2)c2c1[nH]c(=O)c1sccc12 | Cyclin-dependent kinase 14, with cyclin Y (CDK14, Homo sapiens, UniProt O94921) | enzyme activity, inhibitor | < 6.00 |
| CC(=O)C1=NN(c2ccccc2)C(=C(C#N)C(=O)c2ccc(Nc3cnccn3)cc2)S1 | Dihydrofolate reductase | enzyme activity, inhibitor | 5.71 |
| CN1CCC(CNc2ccc3ncc(-c4cccc(OC(F)(F)F)c4)n3n2)CC1 | HTR1A | cAMP, agonist | 5.15 |
| N=c1sc(C(=O)c2ccc(Nc3cnccn3)cc2)nn1-c1ccc([N+](=O)[O-])cc1 | Dihydrofolate reductase | enzyme activity, inhibitor | 5.35 |
| CNCc1cc(-c2cc(O)ccc2OC(F)(F)F)ccc1F | Estrogen receptor (ESR1, Homo sapiens, UniProt P03372, D538G) | coactivator recruitment, TR-FRET | ~4.74 |
